Source: PubChem BioAssay AID624466 (The Scripps Research Institute Molecular Screening Center, 2012)
In all, about 360,000 compounds went through this assay and about 5,400 (1.5%) were called active. This is one part of a sample in which actives are shown more often than they occur.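 How the source made its calls: active means inhibition above a per-plate cutoff, the mean inhibition of test compounds on that plate plus 3 SD (cut at about 49% in these data); inactive means the rest.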

target: Trace amine-associated receptor 1 (Homo sapiens) (UniProt Q96RJ0); assay: human TAAR1 antagonists, primary screen, Fluo-8 calcium fluorescence, CHO RD-HGA16 cells (AID 624466); conditions: CHO RD-HGA16 TAAR1, Fluo-8 calcium fluorescence, antagonist; at 3 µM; active compounds read high;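 further: 0% = DMSO plus EC80 beta-PEA response and 100% = DMSO alone without agonist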
In short: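 Material: RD-HGA16 CHO cells with stable hTAAR1 and Gα16; Dosing: single nominal final test compound concentration of 3 µM; Schedule: seeding 17-24 h prior, 75-min 37 °C, 30-min RT dye loading; Detection: kinetic Fluo-8 calcium fluorescence measurement; Measure: % inhibition from peak post-agonist over basal fluorescence ratio; Benchmarks: vehicle and agonist controls.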

Trace amine-associated receptor 1 (Homo sapiens), sequence (Q96RJ0 whole entry, looked up): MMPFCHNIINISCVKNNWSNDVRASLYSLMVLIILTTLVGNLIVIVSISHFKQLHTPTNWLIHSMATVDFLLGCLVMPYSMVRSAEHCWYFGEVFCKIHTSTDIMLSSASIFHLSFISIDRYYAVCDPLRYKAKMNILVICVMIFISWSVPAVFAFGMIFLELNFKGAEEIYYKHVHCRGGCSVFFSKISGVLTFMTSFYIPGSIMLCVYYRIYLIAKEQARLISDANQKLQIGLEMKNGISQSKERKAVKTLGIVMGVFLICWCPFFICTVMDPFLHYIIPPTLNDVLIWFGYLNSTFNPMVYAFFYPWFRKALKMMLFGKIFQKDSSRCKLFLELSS

inhibition, inactive:
S=c1nc2ccccc2c2nc(-c3cccnc3)[nH]n12 5.39%
COC(=O)C1(C(=O)OC)C[C@H](c2ccccc2)N(Cc2ccccc2OC)[C@@H]1c1ccccc1 -23.2%
O=C1CCN(Cc2ccccc2)CCN1[C@H](CSc1ccccc1)c1ccccc1 15.6%
CCc1cccc2c3c([nH]c12)C(CC)(CC(=O)O)OCC3 (stereo unspecified) -11.8%
COc1ccc(CC(N)c2csc(NC(=O)NC(c3ccccc3)c3ccccc3)n2)cc1 (stereo unspecified) 12.4%
CC1=NOC(=O)/C1=C\c1ccccc1 -15%
COc1ccc2c(c1)C(SCC(=O)NCc1ccccc1)CC(C)(C)O2 (stereo unspecified) 13%
COC(=O)[C@@]12C[C@@H](CC(=O)NCCCCc3ccccc3)C(=O)N(Cc3ccccc3)C1=CCC(C)(C)C2 1.67%
CC1CCCN(c2cccc3c2S(=O)(=O)N(Cc2ccc(F)cc2)[C@@H](C)[C@H](c2ccccc2)O3)C1 (stereo partly specified) -13.7%
Cc1cc(C)n2nc(C(=O)Oc3ccc4c(c3)OCO4)nc2n1 2.03%
C=CC[C@@H](CC(=O)N[C@H](CO)Cc1ccccc1)C(=O)N[C@@H](COC(=O)[C@@H](CC=C)Cc1ccc(F)cc1)Cc1c[nH]c2ccccc12 9.92%
COc1cccc(CNc2nc(NCc3ccccc3OC)nc3ccsc23)c1 36.8%
COC(=O)[C@]1(Cc2ccccc2)NC=C(C(=O)c2ccccc2)[C@@H]1c1cccc(OC)c1 -1.81%
CCN1C(=O)N[C@@H]2C[C@H](C(=O)N3CCCC3)[C@H](C)[C@H](c3ccccc3)C[C@@H]21 6%
COc1ccc(-c2ccc3c(n2)CCCN3S(=O)(=O)c2ccc(C)cc2)cc1 24%
CC[C@H](C)[C@H]1CNC(=O)C(=O)N1CC1CCN(CCc2ccc(OC)c(OC)c2)CC1 9.23%
O=C(O)c1ccc(S(=O)(=O)c2ccccc2)s1 7.73%
O=c1onc(-c2c(F)cccc2F)n1-c1ccccc1Cl 4.53%
CCOc1cc(/C=N/NC(=O)c2c(C)nc3ccc(Cl)cn23)ccc1O -3.33%
Cc1cc(NCCc2c[nH]c3ccccc23)ccc1Oc1cccnc1 21.6%
CNC(=O)c1[nH]cnc1C(=O)N[C@@H](CC(C)C)C(=O)OCc1ccccc1 23.5%
CN(C)C(=O)N1CCN(C(=O)[C@@H](Cc2ccccc2)NC(=O)[C@H]2O[C@@H](n3ccc(N)nc3=O)[C@H](O)[C@@H]2O)CC1 -11.3%
Nc1[nH]c(C(=O)c2ccccc2)c(-c2ccc(Cl)cc2Cl)c1C(=O)c1ccccc1 -37.8%
CCN(CC(=O)NCc1ccco1)S(=O)(=O)c1ccc(F)cc1 -11.9%
COC(=O)C1=C(C)N(Cc2cccc(C(F)(F)F)c2)C(=NCc2cccc(C(F)(F)F)c2)NC1c1ccccc1C(F)(F)F (stereo unspecified) -30.9%
O=C(CSc1nnc(COc2ccc(Cl)cc2)n1Cc1ccco1)N1CCNC1=O 11.4%
C(#CCN1CCOCC1)CCCN1CCOCC1 -21.3%
O=C1Nc2ccccc2C1=NN=Cc1ccco1 -11.4%
S=C(NN=C1CCN(Cc2ccccc2)CC1)NC1CCCCC1 -2.21%
CCOc1ccc(CNC(=O)CCC(=O)N2CCSc3ccccc32)cc1 -0.53%
CCN(CCCNC(=O)c1ccc2c(c1)NC(=O)CN2C)c1cccc(C)c1 -2.86%
COc1ccc(CN(C)C(=O)Cc2ccsc2)c(OC)c1OC -26.8%
Nc1ccn([C@@H]2O[C@H](C(=O)N[C@H]3CCCCNC3=O)[C@@H](O)[C@H]2O)c(=O)n1 21.5%
CCOC(=O)[C@]12CCC=C1N(Cc1cccc3ccccc13)C(=O)[C@H](CC(=O)NCc1cccc(C(F)(F)F)c1)C2 -4.64%
O=C(Cc1ccccc1)Nc1cccc(C(=O)N/N=C/c2ccco2)c1 7.95%
COc1cc(NC(=O)COc2ccccc2Cl)ccc1NC(=O)C(C)C -12.5%
Cc1ccc([C@@H]2CC=C(C(=O)O)[C@H](c3cccc(Cl)c3)N2S(=O)(=O)c2ccc(C)cc2)cc1 29.7%
Cc1ncc([N+](=O)[O-])n1CCOC(=O)c1ccc(Br)cc1 11.2%
S=C(Nc1ccc(Br)cc1Cl)NC1CCN(Cc2ccccc2)CC1 0.09%
CN(C)S(=O)(=O)c1ccc(C(=O)NCCN=C2NS(=O)(=O)c3ccccc32)cc1 -8.85%
COc1ccccc1CCn1cnc(-c2ccccc2)c1C(C)C 20%
O=C(c1ccc2ccccc2n1)N1CCN(c2ccccc2Cl)CC1 20.4%
COC(=O)[C@@]12C[C@@H](CC(=O)NCCCCc3ccccc3)C(=O)N(CCc3ccc(OC)c(OC)c3)C1=CCC(C)(C)C2 22.4%
O=C(CSc1nc2[nH]c(=O)[nH]c(=O)c2s1)Nc1cccc(F)c1 -17.1%
C[n+]1ccc(/C=C/c2c[nH]c3ccccc23)cc1 -4.64%
C=CCC[C@@H](CCCCC)OC(=O)/C=C/[C@@H](O)[C@H](O)C[C@H](O)CC=C -5.68%

inhibition, active:
CC(=O)Nc1cccc(NC(=O)c2ccc3c(c2)CCN3S(C)(=O)=O)c1 50%
COc1ccc(-c2nc3cnccn3c2NC(C)(C)CC(C)(C)C)cc1O 48.6%
CNC(=O)c1ccsc1NC(=O)c1ccc(S(=O)(=O)N2CCc3ccccc32)cc1 62.9%
COc1ccc(C2=NOC(Cn3nc(C(=O)NCc4ccc5c(c4)OCO5)cc3-c3ccccc3)C2)cc1 (stereo unspecified) 59.7%
c1ccc2c(c1)OCC(CNc1ncnc3nc[nH]c13)O2 (stereo unspecified) 105%
O=C(CSc1nc(-c2ccco2)cc(C(F)(F)F)n1)NCc1cccs1 58.2%
CN(C)S(=O)(=O)c1cccc(NC(=O)COC(=O)C2(c3ccccc3F)CCCC2)c1 62.5%
Cc1ccc(OCCC(=O)OCC(=O)N2c3ccccc3NC(=O)C2(C)C)cc1 50.6%
CCCCn1c(SCc2ncc(-c3ccccc3)o2)nc2cc(S(N)(=O)=O)ccc21 63.4%
Cc1ccc(O)c(NC(=S)NC(=O)COc2ccc(Br)cc2)c1 98.5%
